Measured values from ChEMBL document CHEMBL2424522, “Demonic axe-like conjugated alkynes in combating microbes” (2013).
In brackets after ≈: the same amount, converted by molar mass.

Legend:
Type in all cases: functional
Aspergillus flavus [1] = assay: Antifungal activity against Aspergillus flavus MTCC 277 at 100 ug/ml after 48 hrs by agar well diffusion method; settings: MTCC 277, 48 h, read-out: IZ
Outline: (§1)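 Test samples and DMSO controls incubated at 27 °C for 48 h. Inhibition zone diameter measured in mm. Three to four replicates per treatment.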

Diutina rugosa [2] = assay: Antifungal activity against Candida rugosa NCIM 3462 at 100 ug/ml after 48 hrs by agar well diffusion method; settings: NCIM 3462, 48 h, read-out: IZ; outline: as §1
Candida albicans [3] = assay: Antifungal activity against Candida albicans MTCC 227 at 50 ug/ml after 48 hrs by agar well diffusion method; settings: MTCC 227, 48 h, read-out: IZ; outline: as §1
Aspergillus niger [4] = assay: Antifungal activity against Aspergillus niger MTCC 344 at 50 ug/ml after 48 hrs by agar well diffusion method; settings: MTCC 344, 48 h, read-out: IZ; outline: as §1
[5] = test system: Staphylococcus epidermidis; assay: Antibacterial activity against Staphylococcus epidermidis MTCC 435 by broth dilution method
Outline: (§2)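 Broth dilution per NCCL standards; all phosphorus ylides and conjugated alkynes tested in vitro.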

Diutina rugosa [6] = assay: Antifungal activity against Candida rugosa NCIM 3462 at 50 ug/ml after 48 hrs by agar well diffusion method; settings: NCIM 3462, 48 h, read-out: IZ; outline: as §1
Aspergillus flavus [7] = assay: Antifungal activity against Aspergillus flavus MTCC 277 at 50 ug/ml after 48 hrs by agar well diffusion method; settings: MTCC 277, 48 h, read-out: IZ; outline: as §1
Pseudomonas aeruginosa = assay: Antibacterial activity against Pseudomonas aeruginosa MTCC 741 by broth dilution method; outline: as §2
Aspergillus niger [8] = assay: Antifungal activity against Aspergillus niger MTCC 344 at 100 ug/ml after 48 hrs by agar well diffusion method; settings: MTCC 344, 48 h, read-out: IZ; outline: as §1
Staphylococcus aureus = assay: Antibacterial activity against Staphylococcus aureus MTCC 96 by broth dilution method; outline: as §2
Escherichia coli = assay: Antibacterial activity against Escherichia coli MTCC 443 by broth dilution method; outline: as §2
Saccharomyces cerevisiae [9] = assay: Antifungal activity against Saccharomyces cerevisiae MTCC 36 at 100 ug/ml after 48 hrs by agar well diffusion method; settings: MTCC 36, 48 h, read-out: IZ; outline: as §1
Candida albicans [10] = assay: Antifungal activity against Candida albicans MTCC 227 at 100 ug/ml after 48 hrs by agar well diffusion method; settings: MTCC 227, 48 h, read-out: IZ; outline: as §1
Klebsiella pneumoniae = assay: Antibacterial activity against Klebsiella pneumoniae MTCC 618 by broth dilution method; outline: as §2
Saccharomyces cerevisiae [11] = assay: Antifungal activity against Saccharomyces cerevisiae MTCC 36 at 50 ug/ml after 48 hrs by agar well diffusion method; settings: MTCC 36, 48 h, read-out: IZ; outline: as §1
Bacillus subtilis = assay: Antibacterial activity against Bacillus subtilis MTCC 441 by broth dilution method; outline: as §2

Row | Compound | zone of inhibition at 100 µg/mL (Aspergillus flavus [1]) [mm] | zone of inhibition at 100 µg/mL (Diutina rugosa [2]) [mm] | zone of inhibition at 50 µg/mL (Candida albicans [3]) [mm] | zone of inhibition at 50 µg/mL (Aspergillus niger [4]) [mm] | MIC [5] [µg/mL] | zone of inhibition at 50 µg/mL (Diutina rugosa [6]) [mm] | zone of inhibition at 50 µg/mL (Aspergillus flavus [7]) [mm] | MIC (Pseudomonas aeruginosa) [µg/mL] | zone of inhibition at 100 µg/mL (Aspergillus niger [8]) [mm] | MIC (Staphylococcus aureus) [µg/mL] | MIC (Escherichia coli) [µg/mL] | zone of inhibition at 100 µg/mL (Saccharomyces cerevisiae [9]) [mm] | zone of inhibition at 100 µg/mL (Candida albicans [10]) [mm] | MIC (Klebsiella pneumoniae) [µg/mL] | zone of inhibition at 50 µg/mL (Saccharomyces cerevisiae [11]) [mm] | MIC (Bacillus subtilis) [µg/mL]
1 | N#CC#Cc1ccc(Cl)nc1 | 47 | 28 | 35 | 39 | 6.25 (≈ 38.4 µM) | 33 | 44 | 0.78 (≈ 4.8 µM) | 43 | 1.56 (≈ 9.6 µM) | 100 (≈ 615 µM) | 10 | 40 | 3.12 (≈ 19.2 µM) | 0 | 1.56 (≈ 9.6 µM)
2 | N#CC#Cc1cccnc1Cl | 39 | 29 | 23 | 26 | 50 (≈ 308 µM) | 23 | 35 | 0.78 (≈ 4.8 µM) | 30 | 6.25 (≈ 38.4 µM) | 100 (≈ 615 µM) | 11 | 28 | 12.5 (≈ 76.9 µM) | 0 | 3.12 (≈ 19.2 µM)
3 | CCOC(=O)C#Cc1ccc(Cl)nc1 | 25 | 15 | 15 | 25 | 50 (≈ 239 µM) | 10 | 20 | 0.78 (≈ 3.72 µM) | 29 | 1.56 (≈ 7.44 µM) | 100 (≈ 477 µM) | 29 | 20 | 6.25 (≈ 29.8 µM) | 25 | 6.25 (≈ 29.8 µM)
4 | CC(C)OC(=O)C#Cc1ccc(Cl)nc1 | 19 | 11 | 13 | 17 | 1.56 (≈ 6.97 µM) | 0 | 12 | 1.56 (≈ 6.97 µM) | 23 | 1.56 (≈ 6.97 µM) | 100 (≈ 447 µM) | 17 | 19 | 12.5 (≈ 55.9 µM) | 11 | 50 (≈ 224 µM)
5 | N#CC#Cc1cc(F)c(Cl)nc1Cl | 25 | 11 | 11 | 20 | 25 (≈ 116 µM) | 0 | 20 | 100 (≈ 465 µM) | 24 | 12.5 (≈ 58.1 µM) | 100 (≈ 465 µM) | 10 | 16 | 12.5 (≈ 58.1 µM) | 0 | 6.25 (≈ 29.1 µM)
6 | Cc1ccccc1C#CC#N | 0 | 0 | 0 | 0 | > 150 | 0 | 0 | > 150 | 0 | > 150 | > 150 | 0 | 0 | > 150 | 0 | > 150
7 | CCOC(=O)C#Cc1ccccc1C | 0 | 0 | 0 | 0 | > 150 | 0 | 0 | > 150 | 0 | > 150 | > 150 | 0 | 0 | > 150 | 0 | > 150
8 | CCOC(=O)C#CC(C)(C)C | 0 | 0 | 0 | 0 | > 150 | 0 | 0 | > 150 | 0 | > 150 | > 150 | 0 | 0 | > 150 | 0 | > 150
9 | C[C@@H]1[C@H](O)[C@@H](C)/C=C/C=C/C=C/C=C/C=C/C=C/C=C/[C@H](O[C@@H]2O[C@H](C)[C@@H](O)[C@H](N)[C@@H]2O)C[C@@H]2O[C@](O)(C[C@@H](O)C[C@@H](O)[C@H](O)CC[C@@H](O)C[C@@H](O)CC(=O)O[C@H]1C)C[C@H](O)[C@H]2C(=O)O [AMPHOTERICIN B] | – | – | 23.5 | 25 | – | 21 | 25 | – | – | – | – | – | – | – | 22 | –
